The target of one data set is Collagenase 3 (Homo sapiens, UniProt P45452). The experiment in a line: Inhibition of human recombinant MMP13 after 60 mins by fluorescence plate reader. Summed up:
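rh-MMP-13 at 40 ng/mL with 5 μM 7-MCA-Pro-CHA-Gly-NVal-His-Ala-DPA, in Tris-HCl pH 7.5/NaCl/CaCl₂/0.05% Brij-35. Pretreatment with inhibitor for 15 min at 25 °C, then substrate started the reaction. Fluorescence (ex 325/em 405 nm) read at 60 min. IC50 from three central linear points, averaged over ≥2 determinations.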

Data set [1] addresses T1, A disintegrin and metalloproteinase with thrombospondin motifs 4 (Homo sapiens, UniProt O75173).
T1 sequence (O75173 whole entry): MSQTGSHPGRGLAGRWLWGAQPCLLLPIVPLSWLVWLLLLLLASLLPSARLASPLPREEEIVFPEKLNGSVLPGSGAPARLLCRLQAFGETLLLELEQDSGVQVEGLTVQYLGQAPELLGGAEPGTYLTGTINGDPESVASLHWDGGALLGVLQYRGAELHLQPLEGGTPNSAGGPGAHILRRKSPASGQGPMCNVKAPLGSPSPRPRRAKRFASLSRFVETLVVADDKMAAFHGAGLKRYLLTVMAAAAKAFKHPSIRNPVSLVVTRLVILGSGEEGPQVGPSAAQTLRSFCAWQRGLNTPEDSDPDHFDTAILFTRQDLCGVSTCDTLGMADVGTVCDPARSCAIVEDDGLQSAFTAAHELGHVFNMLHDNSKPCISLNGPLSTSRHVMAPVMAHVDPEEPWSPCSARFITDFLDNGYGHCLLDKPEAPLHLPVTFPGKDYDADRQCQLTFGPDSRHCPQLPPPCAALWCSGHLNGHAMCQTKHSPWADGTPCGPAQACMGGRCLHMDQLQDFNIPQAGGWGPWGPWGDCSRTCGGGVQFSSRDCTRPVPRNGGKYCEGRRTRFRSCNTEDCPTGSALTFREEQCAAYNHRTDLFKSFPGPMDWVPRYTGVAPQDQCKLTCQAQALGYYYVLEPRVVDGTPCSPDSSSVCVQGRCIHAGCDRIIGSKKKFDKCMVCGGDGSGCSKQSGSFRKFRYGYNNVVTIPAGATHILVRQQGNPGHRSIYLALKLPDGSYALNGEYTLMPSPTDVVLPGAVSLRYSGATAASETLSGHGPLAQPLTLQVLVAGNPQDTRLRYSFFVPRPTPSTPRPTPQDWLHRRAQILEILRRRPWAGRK
The experiment in a line: Inhibition of human recombinant aggrecanase 1 after 150 mins by fluorescence plate reader.

The target of data set [2] is Matrix metalloproteinase-14 (Homo sapiens, UniProt P50281). Put plainly: Inhibition of human recombinant MMP14 after 60 mins by fluorescence plate reader. The procedure, abridged: (§1)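 Recombinant human enzyme at 20 ng/mL with 10 μM MOCAc-Lys-Pro-Leu-Gly-Leu-A2pr(Dnp)-Ala-Arg-NH₂, in 100 mM Tris-HCl pH 7.5, 150 mM NaCl, 10 mM CaCl₂, 0.05% Brij-35. Enzyme pretreated with inhibitor for 15 min at 25 °C, then substrate added. Fluorescence (ex 325, em 405 nm) read at 60 min. IC50 taken from three points in the linear range; mean of ≥2 determinations.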

Data set [3] addresses Matrix metalloproteinase-9 (Homo sapiens, UniProt P14780). The experiment in a line: Inhibition of human recombinant MMP9 after 60 mins by fluorescence plate reader. Summed up:
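rh-MMP-9 at 4 ng/mL with 10 μM MOCAc-Pro-Leu-Gly-Leu-A2pr(Dnp)-Ala-Arg-NH₂, in 100 mM Tris-HCl pH 7.5, 150 mM NaCl, 10 mM CaCl₂, 0.05% Brij-35. Enzyme and inhibitor preincubated for 15 min at 25 °C before substrate. Fluorescence (ex 325/em 405 nm) read at 60 min. IC50 from three linear-range points; ≥2 runs averaged.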

The next data set concerns the target Stromelysin-1 (Homo sapiens, UniProt P08254). The experiment in a line: Inhibition of human recombinant MMP3 after 60 mins by fluorescence plate reader. Summed up: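 rh-MMP-3 at 40 ng/mL with 10 μM MOCAc-Arg-Pro-Lys-Pro-Val-Glu-Nva-Trp-Arg-Lys(Dnp)-NH₂, in Tris-HCl pH 7.5/NaCl/CaCl₂/Brij-35 buffer. Inhibitor preincubated for 15 min at 25 °C. Fluorescence (ex 325/em 405 nm) read at 60 min. IC50 from three central linear points; at least two determinations averaged.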

The nature of data set [4]: Volume of distribution at steady state in Sprague-Dawley rat at 1 mg/kg, iv. It counts as ADME, organism-based. The arrangement: dose 1 mg/kg, route intravenous. As to conditions: in vivo, read-out: Vdss; call rule not given here. The procedure, abridged:
(§2)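 Intravenous dose of 1 mg/kg. Blood sampled at 0.50, 1, 2, 4, 8 and 24 h. Plasma obtained by centrifugation at 10 000 rpm for 5 min and kept at −20 °C until analysis.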

Data set [5] in a line: Clearance in Sprague-Dawley rat at 1 mg/kg, iv. The arrangement: dose 1 mg/kg, route intravenous. As to conditions: in vivo. It counts as ADME, organism-based. The procedure, abridged: as §2
Data set [6] is described as follows: AUC in Sprague-Dawley rat at 10 mg/kg, po. To be noted: plasma. Details: dose 10 mg/kg, route oral. Format: ADME, organism-based.
The next data set has as its target Cytochrome P450 3A4 (Homo sapiens, UniProt P08684). The experiment in a line: Inhibition of CYP3A4 at up to 50 uM. It counts as ADME.
The target in the next data set is Cytochrome P450 2C9 (Homo sapiens, UniProt P11712). Put plainly: Inhibition of CYP2C9 at up to 50 uM. It counts as ADME.
Another data set concerns Rattus norvegicus. Put plainly: Oral bioavailability in Sprague-Dawley rat at 10 mg/kg. It counts as ADME, organism-based. As to conditions: in vivo.
Data set [7] concerns the target T2, A disintegrin and metalloproteinase with thrombospondin motifs 5 (Homo sapiens, UniProt Q9UNA0).
T2 sequence (Q9UNA0 whole entry): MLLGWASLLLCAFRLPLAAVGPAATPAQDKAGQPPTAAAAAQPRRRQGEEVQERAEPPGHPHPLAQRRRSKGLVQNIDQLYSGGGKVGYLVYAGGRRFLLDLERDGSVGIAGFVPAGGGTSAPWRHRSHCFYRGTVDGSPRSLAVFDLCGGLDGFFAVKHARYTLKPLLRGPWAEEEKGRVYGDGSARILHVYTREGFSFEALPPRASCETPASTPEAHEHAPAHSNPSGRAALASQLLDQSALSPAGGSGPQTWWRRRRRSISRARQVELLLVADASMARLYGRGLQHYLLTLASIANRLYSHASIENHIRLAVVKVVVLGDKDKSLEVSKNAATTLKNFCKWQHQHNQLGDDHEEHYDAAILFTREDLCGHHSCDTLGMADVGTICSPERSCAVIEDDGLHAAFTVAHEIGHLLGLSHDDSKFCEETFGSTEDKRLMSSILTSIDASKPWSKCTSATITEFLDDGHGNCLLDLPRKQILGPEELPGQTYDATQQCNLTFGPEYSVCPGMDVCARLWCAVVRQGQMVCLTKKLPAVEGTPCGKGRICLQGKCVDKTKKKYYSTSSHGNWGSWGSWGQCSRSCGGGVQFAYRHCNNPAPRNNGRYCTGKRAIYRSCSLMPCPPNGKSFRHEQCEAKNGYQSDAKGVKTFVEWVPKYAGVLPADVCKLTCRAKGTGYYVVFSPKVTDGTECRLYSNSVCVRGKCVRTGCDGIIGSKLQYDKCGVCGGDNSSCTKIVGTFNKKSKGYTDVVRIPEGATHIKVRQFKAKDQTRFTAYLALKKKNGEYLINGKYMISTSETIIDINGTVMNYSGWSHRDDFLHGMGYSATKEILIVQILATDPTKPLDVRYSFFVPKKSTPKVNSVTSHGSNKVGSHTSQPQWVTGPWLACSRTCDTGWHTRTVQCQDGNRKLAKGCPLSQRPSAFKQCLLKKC
Put plainly: Inhibition of human recombinant aggrecanase 2 after 150 mins by fluorescence plate reader.

The target of the next data set is T3, Cytochrome P450 1A2 (Homo sapiens, UniProt P05177).
T3 sequence (P05177 whole entry): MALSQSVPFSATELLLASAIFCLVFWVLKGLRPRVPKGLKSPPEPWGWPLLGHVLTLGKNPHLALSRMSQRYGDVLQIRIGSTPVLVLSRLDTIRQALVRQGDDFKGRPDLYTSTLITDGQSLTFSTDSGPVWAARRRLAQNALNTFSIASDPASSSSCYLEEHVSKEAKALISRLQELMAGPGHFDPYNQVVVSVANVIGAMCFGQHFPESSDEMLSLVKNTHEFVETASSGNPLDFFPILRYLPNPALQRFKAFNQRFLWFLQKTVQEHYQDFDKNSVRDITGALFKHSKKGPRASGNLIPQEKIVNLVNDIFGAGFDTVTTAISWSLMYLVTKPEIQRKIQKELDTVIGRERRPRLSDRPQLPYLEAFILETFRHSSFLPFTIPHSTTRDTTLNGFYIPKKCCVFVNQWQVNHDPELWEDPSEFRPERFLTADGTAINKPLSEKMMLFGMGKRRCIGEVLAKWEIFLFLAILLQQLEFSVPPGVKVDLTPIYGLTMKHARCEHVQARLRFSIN
The experiment in a line: Inhibition of CYP1A2 at up to 50 uM. Format: ADME.

A further data set concerns the target T4, Interstitial collagenase (Homo sapiens, UniProt P03956).
T4 sequence (P03956 whole entry): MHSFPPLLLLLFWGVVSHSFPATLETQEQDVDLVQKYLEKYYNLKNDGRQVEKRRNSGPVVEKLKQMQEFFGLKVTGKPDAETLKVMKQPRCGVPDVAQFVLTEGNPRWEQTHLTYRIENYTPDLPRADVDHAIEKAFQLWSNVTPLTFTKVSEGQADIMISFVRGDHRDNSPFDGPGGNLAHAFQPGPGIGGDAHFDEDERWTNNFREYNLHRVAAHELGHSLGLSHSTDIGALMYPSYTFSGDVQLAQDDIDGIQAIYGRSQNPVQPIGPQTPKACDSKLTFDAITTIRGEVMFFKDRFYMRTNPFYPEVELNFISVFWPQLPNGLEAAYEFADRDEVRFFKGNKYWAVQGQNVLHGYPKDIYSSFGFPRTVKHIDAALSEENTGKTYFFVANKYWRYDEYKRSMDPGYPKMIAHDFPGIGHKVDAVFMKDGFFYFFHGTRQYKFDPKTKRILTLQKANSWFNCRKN
Put plainly: Inhibition of human recombinant MMP1 after 60 mins by fluorescence plate reader. The procedure, abridged:
as §1

A further data set deals with Cytochrome P450 2D6 (Homo sapiens, UniProt P10635). Put plainly: Inhibition of CYP2D6 at up to 50 uM. Format: ADME.
The target in data set [8] is Disintegrin and metalloproteinase domain-containing protein 17 (Homo sapiens, UniProt P78536). Put plainly: Inhibition of human recombinant TACE after 60 mins by fluorescence plate reader. Summed up: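 rh-TACE at 80 ng/mL with 10 μM MCA-Pro-Leu-Ala-Gln-Ala-Val-Dpa-Arg-Ser-Ser-Ser-Arg-NH₂, in 100 mM Tris-HCl pH 7.5, 150 mM NaCl, 10 mM CaCl₂, 0.05% Brij-35. Inhibitor preincubated for 15 min at 25 °C. Fluorescence (ex 325/em 405 nm) read at 60 min. IC50 from three linear-range points; mean of ≥2.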

A further data set addresses Cytochrome P450 2C19 (Homo sapiens, UniProt P33261). Put plainly: Inhibition of CYP2C19 at up to 50 uM. Format: ADME.
The target of the next data set is T5, Cytochrome P450 2A6 (Homo sapiens, UniProt P11509).
T5 sequence (P11509 whole entry): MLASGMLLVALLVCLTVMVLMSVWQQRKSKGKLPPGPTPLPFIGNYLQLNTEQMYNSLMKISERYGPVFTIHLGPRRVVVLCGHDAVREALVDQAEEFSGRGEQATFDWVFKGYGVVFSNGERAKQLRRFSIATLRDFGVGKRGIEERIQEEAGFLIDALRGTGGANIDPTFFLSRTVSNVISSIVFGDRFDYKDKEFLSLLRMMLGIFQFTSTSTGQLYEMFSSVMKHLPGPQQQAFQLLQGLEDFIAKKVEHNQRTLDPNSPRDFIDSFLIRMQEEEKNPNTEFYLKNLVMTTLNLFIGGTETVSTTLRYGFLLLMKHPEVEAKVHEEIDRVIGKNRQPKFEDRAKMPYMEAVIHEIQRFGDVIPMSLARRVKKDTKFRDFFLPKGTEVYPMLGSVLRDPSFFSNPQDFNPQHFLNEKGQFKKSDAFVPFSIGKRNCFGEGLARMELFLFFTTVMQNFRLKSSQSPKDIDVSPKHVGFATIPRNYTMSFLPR
Put plainly: Inhibition of CYP2A6 at up to 50 uM. Format: ADME.

Data set [9] can be described thus: Half life in Sprague-Dawley rat at 10 mg/kg, po. It counts as ADME, organism-based. The arrangement: dose 10 mg/kg, route oral. As to conditions: in vivo.
Data set [10] is described as follows: Cmax in Sprague-Dawley rat at 10 mg/kg, po. It counts as ADME, organism-based. The arrangement: dose 10 mg/kg, route oral. As to conditions: in vivo.

Sequence of Cytochrome P450 2C19 (P33261 whole entry): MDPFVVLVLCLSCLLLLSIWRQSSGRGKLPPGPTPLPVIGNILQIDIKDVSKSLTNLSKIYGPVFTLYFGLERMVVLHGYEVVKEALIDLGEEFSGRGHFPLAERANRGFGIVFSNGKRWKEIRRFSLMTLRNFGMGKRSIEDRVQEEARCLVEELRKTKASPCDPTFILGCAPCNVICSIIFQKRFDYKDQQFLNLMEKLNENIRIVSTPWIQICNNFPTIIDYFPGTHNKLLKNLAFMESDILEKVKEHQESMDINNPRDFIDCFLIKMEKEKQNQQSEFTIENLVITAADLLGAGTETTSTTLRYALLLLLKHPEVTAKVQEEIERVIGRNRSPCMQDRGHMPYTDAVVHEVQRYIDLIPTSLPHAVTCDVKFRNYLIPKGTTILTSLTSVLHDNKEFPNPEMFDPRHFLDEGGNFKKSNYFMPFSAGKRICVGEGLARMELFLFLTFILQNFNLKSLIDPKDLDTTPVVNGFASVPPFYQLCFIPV
Sequence of Stromelysin-1 (P08254 whole entry): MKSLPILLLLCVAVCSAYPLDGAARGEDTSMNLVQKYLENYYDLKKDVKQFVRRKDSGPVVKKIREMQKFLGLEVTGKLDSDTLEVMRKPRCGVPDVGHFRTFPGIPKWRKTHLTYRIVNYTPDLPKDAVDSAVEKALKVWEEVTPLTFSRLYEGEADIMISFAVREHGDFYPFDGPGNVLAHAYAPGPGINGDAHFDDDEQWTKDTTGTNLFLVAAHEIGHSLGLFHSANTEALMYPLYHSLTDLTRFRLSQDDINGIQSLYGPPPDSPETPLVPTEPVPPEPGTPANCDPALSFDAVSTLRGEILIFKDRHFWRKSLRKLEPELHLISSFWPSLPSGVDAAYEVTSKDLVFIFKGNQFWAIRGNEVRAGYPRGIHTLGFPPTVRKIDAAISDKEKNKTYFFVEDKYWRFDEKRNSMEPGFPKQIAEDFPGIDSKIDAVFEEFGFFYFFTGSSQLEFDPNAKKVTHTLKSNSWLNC
Sequence of Disintegrin and metalloproteinase domain-containing protein 17 (P78536 whole entry, the tested form may be a part): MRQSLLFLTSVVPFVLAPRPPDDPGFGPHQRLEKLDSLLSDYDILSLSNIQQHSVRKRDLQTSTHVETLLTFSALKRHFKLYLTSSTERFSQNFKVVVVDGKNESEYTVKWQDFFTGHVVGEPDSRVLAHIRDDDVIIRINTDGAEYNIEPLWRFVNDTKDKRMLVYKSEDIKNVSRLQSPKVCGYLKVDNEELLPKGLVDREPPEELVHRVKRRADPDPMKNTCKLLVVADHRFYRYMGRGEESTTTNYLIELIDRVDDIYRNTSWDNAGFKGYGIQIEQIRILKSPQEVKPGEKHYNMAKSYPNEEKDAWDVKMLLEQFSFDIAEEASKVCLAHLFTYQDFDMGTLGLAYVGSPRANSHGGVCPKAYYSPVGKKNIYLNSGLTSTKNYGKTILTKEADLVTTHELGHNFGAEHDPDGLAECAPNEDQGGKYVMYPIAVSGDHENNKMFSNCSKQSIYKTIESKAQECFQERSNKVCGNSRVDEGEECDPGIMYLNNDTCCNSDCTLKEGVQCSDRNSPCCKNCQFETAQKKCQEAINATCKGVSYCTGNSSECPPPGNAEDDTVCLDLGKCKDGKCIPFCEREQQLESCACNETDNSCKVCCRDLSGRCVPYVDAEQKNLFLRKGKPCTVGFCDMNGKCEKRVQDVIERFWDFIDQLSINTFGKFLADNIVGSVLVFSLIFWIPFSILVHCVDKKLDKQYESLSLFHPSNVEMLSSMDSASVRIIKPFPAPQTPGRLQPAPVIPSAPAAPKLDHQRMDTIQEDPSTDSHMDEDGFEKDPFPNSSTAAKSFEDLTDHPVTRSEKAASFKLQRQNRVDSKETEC
Sequence of Cytochrome P450 2C9 (P11712 whole entry): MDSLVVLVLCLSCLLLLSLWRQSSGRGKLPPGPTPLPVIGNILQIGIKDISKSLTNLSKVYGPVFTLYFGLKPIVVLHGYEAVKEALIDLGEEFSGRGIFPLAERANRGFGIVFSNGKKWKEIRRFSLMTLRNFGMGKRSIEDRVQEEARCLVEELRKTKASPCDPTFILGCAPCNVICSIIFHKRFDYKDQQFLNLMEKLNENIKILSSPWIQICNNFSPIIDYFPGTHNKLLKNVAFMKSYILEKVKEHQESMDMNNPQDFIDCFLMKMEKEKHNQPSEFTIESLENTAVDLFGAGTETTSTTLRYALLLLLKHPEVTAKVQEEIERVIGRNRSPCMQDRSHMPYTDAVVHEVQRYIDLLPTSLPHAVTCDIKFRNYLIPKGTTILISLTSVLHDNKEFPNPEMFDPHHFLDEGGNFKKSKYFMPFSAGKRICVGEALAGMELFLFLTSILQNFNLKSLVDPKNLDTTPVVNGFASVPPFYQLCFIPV
Sequence of Matrix metalloproteinase-9 (P14780 whole entry): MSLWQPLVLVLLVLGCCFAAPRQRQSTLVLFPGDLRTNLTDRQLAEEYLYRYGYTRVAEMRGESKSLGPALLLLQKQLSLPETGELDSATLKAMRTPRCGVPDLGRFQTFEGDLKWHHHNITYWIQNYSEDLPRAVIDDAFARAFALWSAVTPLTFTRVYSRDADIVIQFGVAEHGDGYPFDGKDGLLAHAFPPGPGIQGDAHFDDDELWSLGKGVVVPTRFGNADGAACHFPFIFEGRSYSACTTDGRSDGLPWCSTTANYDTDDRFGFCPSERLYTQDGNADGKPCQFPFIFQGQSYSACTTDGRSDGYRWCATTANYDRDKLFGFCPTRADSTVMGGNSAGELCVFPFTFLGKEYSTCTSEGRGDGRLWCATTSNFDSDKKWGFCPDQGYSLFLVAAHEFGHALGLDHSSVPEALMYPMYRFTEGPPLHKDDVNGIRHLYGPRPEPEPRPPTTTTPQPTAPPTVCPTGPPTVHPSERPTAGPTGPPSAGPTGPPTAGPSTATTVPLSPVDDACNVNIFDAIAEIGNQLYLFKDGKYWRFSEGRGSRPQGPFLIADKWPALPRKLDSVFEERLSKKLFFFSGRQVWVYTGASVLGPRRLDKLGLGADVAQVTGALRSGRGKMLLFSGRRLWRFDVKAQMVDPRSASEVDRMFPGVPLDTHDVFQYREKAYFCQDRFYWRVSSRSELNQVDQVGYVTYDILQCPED
Sequence of Cytochrome P450 3A4 (P08684 whole entry): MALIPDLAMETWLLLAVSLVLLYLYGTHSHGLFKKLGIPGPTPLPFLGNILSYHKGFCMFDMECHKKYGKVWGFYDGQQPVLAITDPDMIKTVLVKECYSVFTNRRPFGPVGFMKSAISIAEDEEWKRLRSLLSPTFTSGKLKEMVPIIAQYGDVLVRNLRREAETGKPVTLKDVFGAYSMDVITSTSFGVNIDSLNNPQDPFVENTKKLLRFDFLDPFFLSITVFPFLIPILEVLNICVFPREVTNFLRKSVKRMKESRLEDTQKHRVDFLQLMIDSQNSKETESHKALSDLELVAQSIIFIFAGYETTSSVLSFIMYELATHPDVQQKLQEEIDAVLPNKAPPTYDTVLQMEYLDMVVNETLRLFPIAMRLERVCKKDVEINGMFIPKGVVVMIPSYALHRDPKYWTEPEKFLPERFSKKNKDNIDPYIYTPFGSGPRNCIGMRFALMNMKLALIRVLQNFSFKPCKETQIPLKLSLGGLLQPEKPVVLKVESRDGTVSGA
Sequence of Cytochrome P450 2D6 (P10635 whole entry, the tested form may be a part): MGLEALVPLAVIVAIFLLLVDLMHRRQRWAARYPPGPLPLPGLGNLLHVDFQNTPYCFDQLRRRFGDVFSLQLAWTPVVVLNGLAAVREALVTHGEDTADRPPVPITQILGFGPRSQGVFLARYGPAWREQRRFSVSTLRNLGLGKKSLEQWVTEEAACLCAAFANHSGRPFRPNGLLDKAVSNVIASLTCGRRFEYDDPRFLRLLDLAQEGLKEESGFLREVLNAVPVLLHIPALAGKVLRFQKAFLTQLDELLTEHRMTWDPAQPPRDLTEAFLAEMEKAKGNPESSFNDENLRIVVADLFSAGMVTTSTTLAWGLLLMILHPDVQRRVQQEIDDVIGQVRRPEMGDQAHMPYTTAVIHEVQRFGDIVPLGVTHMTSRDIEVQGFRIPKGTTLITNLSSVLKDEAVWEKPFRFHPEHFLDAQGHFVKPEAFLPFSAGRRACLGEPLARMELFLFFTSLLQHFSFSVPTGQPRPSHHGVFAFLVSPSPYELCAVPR

What is called IC50 is the concentration that gives 50% inhibition. Take `C[C@@H]1[C@H](c2ccccc2)[C@]1(NS(=O)(=O)c1ccc(-n2cc(Cl)cn2)s1)C(=O)O`: the IC50 came out at 3.4 nM at Collagenase 3; 4 nM in [1]; 3.9 nM in data set [2]; 58 nM in data set [3]; 68 nM at Stromelysin-1.
One may read the clearance as a measure of how efficiently the substance is removed, as volume per time. Low values mean inefficient removal, high ones efficient removal. In general, AUC refers to concentration integrated over time. High values mean more exposure, low ones less exposure. A word on the half-life: it is the time in which the quantity being followed falls by half. The Cmax is the highest concentration seen after dosing. On to `C[C@@H]1[C@](C)(c2ccccc2)[C@]1(NS(=O)(=O)N1CCn2c(nc3cc(F)ccc32)C1)C(=O)O`, for which the Vd in [4] was determined as 0.7 L/kg. The molecule also gave a clearance in data set [5] of 10 mL/min/kg. The AUC in [6] worked out at 76.9 µM·h. Moreover, the “inhibition (INH)” value against Cytochrome P450 3A4, at Cytochrome P450 2C9, on Cytochrome P450 1A2, on Cytochrome P450 2D6, against Cytochrome P450 2C19 and at Cytochrome P450 2A6 was “Not Active” in each case. Besides, in the data set on Rattus norvegicus, the F turned out to be 196%. Also, the IC50 in data set [7] was 14 nM; at Interstitial collagenase, greater than 10000 nM; in data set [8], greater than 10000 nM; in data set [2] it was greater than 10000 nM. The half-life in data set [9] was 2 h. Further, the Cmax in data set [10] amounted to 17.4 µM.

(Values after ChEMBL document CHEMBL1765003, “Discovery of (1S,2R,3R)-2,3-dimethyl-2-phenyl-1-sulfamidocyclopropanecarboxylates: novel and highly selective aggrecanase inhibitors” (J Med Chem, 2011).)
